Screening data (PubChem BioAssay)
INS-1E GSIS act: GLuc luminescence reporter in INS-1E cells, primary screen for activators of glucose-dependent secretion of insulin. activation, % at 16.6 µM. INS-1E GLuc reporter insulin secretion, 2-3 h. hit rate 0.61% among 370,000;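 active means lowest replicate activation of at least 40%, so every replicate reaches that level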;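 further: 0% = median of neutral control wells and 100% = median of IBMX positive control wells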
ERp5 inh: inhibitors of ERp5-driven insulin aggregation, primary screen, biochemical, turbidity, absorbance 650 nm, single point; Protein disulfide-isomerase A6 (Homo sapiens), Q15084; 90 min; inhibition, % at 9.99 µM; hit rate 0.05% among 350,000; AID 651711, 2012;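 active means mean replicate inhibition above about 25%, with every replicate also reaching it, limit read from the data, passing the limit was not always enough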
Target sequence (Q15084 whole entry, looked up): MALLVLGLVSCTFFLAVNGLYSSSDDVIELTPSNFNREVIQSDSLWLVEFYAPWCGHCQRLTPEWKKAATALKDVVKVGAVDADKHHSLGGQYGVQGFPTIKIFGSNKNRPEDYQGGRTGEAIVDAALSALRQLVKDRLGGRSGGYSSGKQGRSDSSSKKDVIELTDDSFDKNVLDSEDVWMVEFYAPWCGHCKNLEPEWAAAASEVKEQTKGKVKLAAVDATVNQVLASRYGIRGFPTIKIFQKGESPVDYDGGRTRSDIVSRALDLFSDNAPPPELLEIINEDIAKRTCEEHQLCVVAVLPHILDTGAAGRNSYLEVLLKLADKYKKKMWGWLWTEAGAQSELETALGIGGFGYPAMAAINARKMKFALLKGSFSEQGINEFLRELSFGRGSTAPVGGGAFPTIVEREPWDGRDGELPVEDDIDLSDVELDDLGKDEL
S100A4 inh HTS: inhibitors of S100A4-myosin IIA peptide binding, primary screen, biochemical, fluorescence polarization, TAMRA-MyoIIA peptide | Protein S100-A4 (Homo sapiens), P26447 | inhibition, % at 10.7 µM | hit rate 0.14% among 360,000 | AID 652163, 2013;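 active means mean inhibition of at least 70% across replicates, with every replicate also reaching that level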
Target sequence (P26447 whole entry, looked up): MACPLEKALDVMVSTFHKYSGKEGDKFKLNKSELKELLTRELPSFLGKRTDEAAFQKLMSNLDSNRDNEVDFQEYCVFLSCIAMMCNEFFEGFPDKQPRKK
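Test system: S100A4 monomer protein; Medium: HEPES pH 7.2 with CaCl2, KCl, NaCl, DTT, Triton; Probe or stimulus: TAMRA-labelled myosin IIA heavy-chain peptide probe, 5 nM; Doses: one dose per compound; Times: polarization read 5 min after assay mix addition, stable 5–60 min; Benchmarks: neutral control DMSO, positive control TFP.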
PDI inh: inhibitors of human PDI, primary screen, biochemical, turbidity, single point, plate reader | Protein disulfide-isomerase (Homo sapiens), P07237 | PDI insulin aggregation turbidity, A650, 90 min | inhibition, % at 10 µM | hit rate 0.052% among 350,000;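 active means mean inhibition across replicates of 30% or more, whatever share of single replicates reach that level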
SIRT5 block: SIRT5 desuccinylase inhibitors, primary screen, biochemical, fluorescence imaging, single point, set 5 | Purified SirT5, succinyl-peptide AMC, trypsin-coupled fluorescence | inhibition, % at 15 µM | hit rate 1.1% among 330,000 | AID 652115, 2013; in the data active means inhibition above about 15%
* marks the source's active call; other numbers are inactive results; ? = inconclusive; . = no result given. The list is not random: actives were taken first. Their share in the collection is about 1.5%.

SMILES | INS-1E GSIS act | ERp5 inh | S100A4 inh HTS | PDI inh | SIRT5 block
C[C@@H]1CN([C@H](C)CO)C(=O)c2c(c3ccccc3n2C)-c2ccccc2CO[C@H]1CN(C)S(=O)(=O)c1ccc([N+](=O)[O-])cc1 | 13 | -3 | 5 | . | 32*
O=C(CCS(=O)(=O)Cc1ccccc1)Nc1nncs1 | -1 | -3 | 0 | 4 | 19*
COCC(=O)N1C[C@H]2[C@@H](c3ccccc31)[C@@H](CO)N2C(=O)C1CC1 | -1 | 4 | -3 | . | -4
O=C(/C=C/c1ccc2c(c1)OCO2)c1ccc(O)cc1O | 2 | 5 | -4 | 73* | -1
COCCn1c(-c2ccc(-c3ccc([N+](=O)[O-])cc3Br)o2)nc2c1c(=O)[nH]c(=O)n2CC(C)C | 7 | 1 | -1 | -9 | 15*
CN(C)C(=O)C[C@@H]1C=C[C@H](NC(=O)c2ccc(F)cc2)[C@@H](CO)O1 | 1 | 5 | -10 | . | -5
C[C@H](CO)N1C[C@H](C)[C@@H](CN(C)S(=O)(=O)c2cccc(F)c2)Oc2ncc(C#CC3CCCCC3)cc2C1=O | . | 3 | 9 | . | 30*
COc1ccc(S(=O)(=O)Nc2ccc3c(c2)C(=O)N([C@@H](C)CO)C[C@@H](C)[C@H](CN(C)S(=O)(=O)c2cccs2)OCCCC[C@@H](C)O3)cc1 | -3 | -2 | -47 | . | 16*
CC(C)NC(=O)N(C)C[C@H]1Oc2ccc(NC(=O)C3CCCCC3)cc2CC(=O)N([C@H](C)CO)C[C@@H]1C | 7 | 3 | -3 | . | 3
COc1ccc(CCNC(=O)COC(=O)c2cncc(Br)c2)cc1OC | 56* | 9 | -1 | -3 | 0
CN1C(=O)c2cc(NC(=O)NCc3ccccc3)ccc2OC[C@@H]2O[C@@H](CC(=O)NCC3CCCCC3)CC[C@H]21 | -7 | 3 | -1 | . | 1
Cc1ccc(NS(=O)(=O)c2cccc(C(=O)N3CCCC(C)C3)c2)cc1 (stereo not drawn) | -20 | -1 | -2 | -6 | -1
C[C@H]1CN([C@@H](C)CO)S(=O)(=O)c2ccc(-c3ccc(F)cc3)cc2O[C@H]1CN(C)C(=O)Nc1ccc(F)cc1 | -10 | . | . | . | .
CO[C@@H]1CN(C)C(=O)c2cc(NC(=O)Nc3ccccc3)ccc2OC[C@H](C)N(C(=O)CN(C)C)C[C@H]1C | 7 | 4 | 12 | . | -7
COc1ccc(-c2csc(NC(=O)CCNC(=O)c3ccco3)n2)cc1OC | 16 | 0 | 4 | 0 | 0
C[C@@H]1CCCCO[C@H](CN(C)C)[C@H](C)CN([C@@H](C)CO)C(=O)c2cc(NS(C)(=O)=O)ccc2O1 | 15 | . | . | . | .
CCNC(=O)C[C@@H]1CC[C@H](NS(=O)(=O)c2ccc(F)cc2)[C@H](CO)O1 | -7 | -2 | -33 | . | -2
Cn1c(=O)[nH]c(=O)c2c1nc(N1CCCCC1)n2C/C=N/Nc1ccc(C(=O)O)cc1 | 49* | -3 | 3 | 5 | -2
O=C(Nc1ccccc1F)N1C[C@@H]2[C@H](c3ccccc31)[C@@H](CO)N2C(=O)C1CCCC1 | -2 | 1 | 129* | . | 3
O=C(Nc1ccc(NC(=O)c2cccs2)cc1)c1ccc(Br)o1 | 45* | . | . | -5 | .
CC=Cc1ccc2n(c1=O)C[C@H]1[C@H](CO)[C@@H](C(=O)NC3CCCC3)N[C@@H]21 (mixture of isomers) | 29 | -1 | 6 | . | -2
C[C@H]1CN([C@@H](C)CO)C(=O)Cc2cc(NC(=O)Nc3cccc4ccccc34)ccc2O[C@H]1CN(C)Cc1ccccc1 | 3 | 3 | 1 | . | 0
O=C(CCN1CCCCC1)c1ccccc1 | -5 | 6 | 1 | 12 | 11
COCCOC(=O)N1C(=O)[C@@]2(c3cc(C#CCC(C(=O)OC)C(=O)OC)ccc31)[C@H](c1ccccc1OCCO)N1[C@H](c3ccccc3)[C@H](c3ccccc3)OC(=O)[C@H]1[C@@H]2C(=O)N1CCN(c2ncccn2)CC1 | . | 5 | 1 | . | 2
O=C(c1ccccc1F)N1C[C@H]2[C@@H](c3ccccc31)[C@@H](CO)N2CC1CCCCC1 | -8 | 7 | -21 | . | 27*
SMILES | INS-1E GSIS act | ERp5 inh | S100A4 inh HTS | PDI inh | SIRT5 block
COc1cc(Cl)c(CN2CCCC(CO)(Cc3ccccc3F)C2)cc1OC (stereo not drawn) | 1 | 4 | -8 | -1 | 101*
COc1ccc(CCN(C)C(=O)CCNS(=O)(=O)c2ccccc2C(F)(F)F)cc1OC | 41* | -6 | -1 | -3 | -3
COc1cc(/C(C)=N/Nc2ccc(C(=O)O)cc2)cc(OC)c1OC | -23 | . | . | 6 | .
O=C(O)C[C@H]1C[C@@H]2c3cc(NC(=O)Cc4ccncc4)ccc3O[C@@H]2[C@H](CO)O1 | 7 | -2 | 8 | . | -4
CC(C)NC(=O)Nc1ccc2c(c1)C(=O)N([C@H](C)CO)C[C@@H](C)[C@H](CN(C)Cc1ccc(C(F)(F)F)cc1)O2 | -20 | -1 | 2 | . | 15*
COc1ccc(NC(=O)Nc2ccc3c(c2)C(=O)N([C@H](C)CO)C[C@H](C)[C@@H](CN(C)S(=O)(=O)c2ccccc2)OCCCC[C@@H](C)O3)cc1 | 12 | 6 | -4 | . | 9
COc1ccc(NC(=O)N(C)C[C@H]2OCCCC[C@@H](C)Oc3ccc(NC(=O)NC(C)C)cc3C(=O)N([C@@H](C)CO)C[C@H]2C)cc1 | 7 | -2 | 0 | . | 11
COc1cccc(S(=O)(=O)N2C[C@@H](O)COC[C@@H]3O[C@H](CC(=O)N4CCOCC4)CC[C@H]32)c1 | 13 | -11 | 7 | . | -2
CCS(=O)(=O)c1nc(S(=O)(=O)c2ccc(C)cc2)c(NCCN2CCOCC2)s1 | 8 | 10 | 16 | -4 | -1
O=C(O)c1ccccc1C(=O)Nc1nccs1 | . | . | . | 2 | .
Cc1ccc(-c2cnc3c(c2)C(=O)N([C@@H](C)CO)C[C@@H](C)[C@@H](CN(C)C(=O)Cc2ccccc2)O3)cc1 | -15 | 10 | -12 | . | 1
COC(=O)c1ccc(COc2ccccc2/C=C(\C#N)C(=O)Nc2ccc(C)cc2)cc1 | 81 | . | . | 0 | .
CCOC(=O)c1cnc2c([N+](=O)[O-])cnn2c1C | 9 | -2 | 1 | 4 | -10
CN(C)CCNC(=O)c1cccc(-c2cc(NC=O)c3ncc(-c4cccc(C(F)(F)F)c4)n3c2)c1 | 124* | -6 | -9 | 6 | .
O=C(C[C@H]1C[C@@H]2c3cc(NC(=O)NC4CCCC4)ccc3O[C@@H]2[C@@H](CO)O1)NCc1ccc2c(c1)OCO2 | -6 | -2 | 7 | . | -10
COc1ccc(S(=O)(=O)Nc2ccc3c(c2)C(=O)N([C@H](C)CO)C[C@H](C)[C@H](CN(C)S(=O)(=O)c2cn(C)cn2)OCCCC[C@H](C)O3)cc1 | -1 | 6 | ? | . | 1
C[C@@H]1CN([C@H](C)CO)C(=O)Cc2cc(NC(=O)C3CCCCC3)ccc2O[C@@H]1CN(C)Cc1ccc(-c2ccccc2)cc1 | -27 | -4 | 2 | . | 102*
COc1cc2c(cc1OC)/C(=C/c1ccc(Cl)cc1)C(=O)OC2 | 62* | . | -8 | -7 | .
CCCC(=O)Nc1ccc2c(c1)C(=O)N(C)[C@H]1CC[C@@H](CC(=O)NCCN3CCCCC3)O[C@H]1CO2 | 6 | -5 | -3 | . | -1
